By MIC is commonly meant the lowest concentration found to suppress growth. Higher therefore signals a less susceptible organism. Broadly, the Cmax is the peak of the concentration-time curve. One may read the AUC(0-t) as exposure summed from dosing to a finite time, without extrapolation to infinity. The low end stands for less exposure, the high end for more exposure.

The structures appear in SMILES notation. In brackets after ≈: the same amount, converted by molar mass. *1 amine or outer side, *2 acyl side, *3 side chain or, on linkers, in order; H or OH if unused. Where a SMILES comes first, the peptide text is derived from it. Bridges are numbered along the chain shown (N, C = ends). [ ]: non-standard residue; d: D form. The star is where a group is joined. hTyr(3S-OH,4S-OH,3'-OSO3H) = N[C@H](C(=O)O)[C@H](O)[C@@H](O)c1ccc(O)c(OS(=O)(=O)O)c1; pTerphenylCO(4''-OnC5H11) = CCCCCOc1ccc(-c2ccc(-c3ccc(C(=O)*)cc3)cc2)cc1; Orn(4R-OH,5R-OH) = O=C([C@H](C[C@@H](O)[C@@H](O)N[*:3])N[*:1])[*:2]; hTyr(3S-OH,4S-OH) = N[C@H](C(=O)O)[C@H](O)[C@@H](O)c1ccc(O)cc1; Pro(3S-OH,4S-Me) = C[C@H]1CN[C@H](C(=O)O)[C@H]1O; X1 = CCCCCOc1ccc(-c2cc(-c3ccc(C(=O)*)cc3)no2)cc1; Gln(3R-OH) = NC(=O)C[C@@H](O)[C@H](N)C(=O)O; Hyp = O=C(O)[C@@H]1C[C@@H](O)CN1

Data set [1] deals with Mus musculus. Put plainly: Protein binding in Candida albicans infected neutropenic ICR Swiss mouse at 80 mg/kg, ip. As to conditions: in vivo. The arrangement: dose 80 mg/kg, route intraperitoneal. The format is ADME, organism-based.
The nature of data set [2]: Ratio of fAUC (0 to 24 hrs) in Candida albicans infected neutropenic ICR Swiss mouse to MIC for Candida albicans at static dose after 24 hrs. The format is functional.
Data set [3] is described as follows: Ratio of fAUC (0 to 24 hrs) in Candida glabrata infected neutropenic ICR Swiss mouse to MIC for Candida glabrata at static dose after 24 hrs. The class given is functional.
A short description of data set [4]: Ratio of fAUC (0 to 24 hrs) in Candida parapsilosis infected neutropenic ICR Swiss mouse to MIC for Candida parapsilosis at static dose after 24 hrs. The class given is functional.
The nature of data set [5]: Ratio of fAUC (0 to 24 hrs) in Candida albicans infected neutropenic ICR Swiss mouse to MIC for Candida albicans at 1 log kill dose after 24 hrs. The format is functional.
The test system of data set [6] is Candida albicans. Nature of the data set: Fungistatic activity against Candida albicans infected in neutropenic ICR Swiss mouse after 24 hrs. The class given is functional. In a few lines:
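Female ICR Swiss mice, neutropenic via cyclophosphamide s.c. (150 mg/kg day −4, 100 mg/kg day −1 and day +2), infected by tail-vein injection of clinical isolates 2 h before therapy. Intraperitoneal dosing every 24 h for 4 days, 4–6 dose levels from 0.078 to 160 mg/kg, 3 mice per regimen. Kidney CFU counted at 96 h. Sigmoid dose-effect fit gives static dose and 1 log kill dose relative to burden at start of therapy.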

Data set [7] relates to Candida albicans. Put plainly: Antifungal activity against Candida albicans 98-17 after 24 hrs. The format is functional. As to conditions: 98-17, 24 h. An outline of the steps:
(§1)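 MICs by CLSI M27-A3 broth dilution in RPMI 1640, inoculum 0.5 × 10³ to 2.5 × 10³ cells/ml, 35°C. Read visually at 24 h as the lowest concentration giving ≥50% growth reduction versus control. Run on three occasions in duplicate and reported as the mean. C. krusei ATCC 6258 and C. parapsilosis ATCC 22019 served as QC strains.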

Data set [8] deals with Candida albicans. Put plainly: Antifungal activity against Candida albicans 98-234 after 24 hrs. The class given is functional. As to conditions: 98-234, 24 h. An outline of the steps:
as §1

Data set [9] has as its system Candida albicans. Put plainly: Antifungal activity against Candida albicans 570 after 24 hrs. The format is functional. As to conditions: Candida albicans, 570, 24 h. In a few lines:
as §1

Another data set has as its system Nakaseomyces glabratus. Nature of the data set: Antifungal activity against Candida glabrata 5592 after 24 hrs. The class given is functional. As to conditions: Nakaseomyces glabratus, 5592, 24 h. An outline of the steps:
(§2)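 Broth microdilution per CLSI M27-A3 in RPMI 1640; inoculum 0.5 × 10³ to 2.5 × 10³ cells/ml, 35°C. […] Three separate occasions in duplicate, mean reported; C. krusei ATCC 6258 and C. parapsilosis ATCC 22019 as daily QC.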

The test system of another data set is Candida metapsilosis. Put plainly: Antifungal activity against Candida metapsilosis 20463.02 after 24 hrs. As to conditions: Lodderomyces metapsilosis, 20463.02, 24 h. The class given is functional. An outline of the steps: as §1
For data set [10], the system named is Candida parapsilosis. Nature of the data set: Antifungal activity against Candida parapsilosis 20423.078 after 24 hrs. The format is functional. As to conditions: Lodderomyces parapsilosis, 20423.078, 24 h. In a few lines:
as §1

For data set [11], the system named is Candida parapsilosis. Put plainly: Antifungal activity against Candida parapsilosis 20562.03 after 24 hrs. The format is functional. As to conditions: Lodderomyces parapsilosis, 20562.03, 24 h. In a few lines:
as §1

Data set [12] relates to Candida parapsilosis. Nature of the data set: Antifungal activity against Candida parapsilosis 20489.085 after 24 hrs. The format is functional. As to conditions: Lodderomyces parapsilosis, 20489.085, 24 h. An outline of the steps:
as §2

Data set [13] deals with Candida parapsilosis. Nature of the data set: Antifungal activity against Candida parapsilosis 20511.092 after 24 hrs. As to conditions: Lodderomyces parapsilosis, 20511.092, 24 h. The format is functional. In a few lines:
as §1

The next data set deals with Candida orthopsilosis. Nature of the data set: Antifungal activity against Candida orthopsilosis 20577.055 after 24 hrs. As to conditions: Lodderomyces orthopsilosis, 20577.055, 24 h. The format is functional. An outline of the steps:
as §1

The test system of data set [14] is Mus musculus. Put plainly: Cmax in Candida albicans infected neutropenic ICR Swiss mouse at 80 mg/kg, ip. The class given is ADME, organism-based. The arrangement: dose 80 mg/kg, route intraperitoneal. As to conditions: in vivo. An outline of the steps:
(§3)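 Neutropenic female ICR Swiss mice (cyclophosphamide sc at 150 mg/kg on day −4, 100 mg/kg on day −1 and day +2) infected iv via tail vein with Candida; single ip doses of 5, 20 or 80 mg/kg. Serum drawn from 3 mice per time point at eight time points and assayed by microbiologic assay (C. albicans K1) or […]. Noncompartmental analysis; AUC by trapezoidal rule.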

For data set [15], the system named is Mus musculus. Nature of the data set: Cmax in Candida albicans infected neutropenic ICR Swiss mouse at 20 mg/kg, ip. As to conditions: in vivo. The arrangement: dose 20 mg/kg, route intraperitoneal. The class given is ADME, organism-based. In a few lines: as §3
In data set [16] the test system is Mus musculus. Put plainly: Cmax in Candida albicans infected neutropenic ICR Swiss mouse at 5 mg/kg, ip. The format is ADME, organism-based. On the set-up: dose 5 mg/kg, route intraperitoneal. As to conditions: in vivo. In a few lines: as §3
A short description of data set [17]: AUC (0 to 24 hrs) in Candida albicans infected neutropenic ICR Swiss mouse at 80 mg/kg, ip. The format is ADME, organism-based. The arrangement: time < 24 hr, dose 80 mg/kg, route intraperitoneal. As to conditions: plasma. An outline of the steps: as §3

For the compound `CCCCCOc1ccc(-c2ccc(-c3ccc(C(=O)N[C@H]4C[C@@H](O)[C@@H](O)NC(=O)[C@@H]5[C@@H](O)[C@@H](C)CN5C(=O)[C@H]([C@@H](C)O)NC(=O)[C@H]([C@H](O)[C@@H](O)c5ccc(O)cc5)NC(=O)[C@@H]5C[C@@H](O)CN5C(=O)[C@H]([C@@H](C)O)NC4=O)cc3)cc2)cc1` [ANIDULAFUNGIN] ({pTerphenylCO(4''-OnC5H11)}-[Orn(4R-OH,5R-OH)]T[Hyp][hTyr(3S-OH,4S-OH)]T[Pro(3S-OH,4S-Me)]; lactam 1-C), the Activity in the data set on Mus musculus [1] was found to be 99%; in the data set on Candida albicans [6], 2.32 mg/kg. In addition, the Ratio was determined as 27.8 in data set [2], 13.7 in [3], 11.5 in data set [4] and 91 in data set [5]. The minimal inhibitory concentration (MIC) against Candida albicans [7] stood at 0.03 µg/mL (≈ 0.0263 µM); against Candida albicans [8], 0.015 µg/mL (≈ 0.0132 µM); with Candida albicans [9], 0.03 µg/mL (≈ 0.0263 µM); against Nakaseomyces glabratus it was 0.06 µg/mL (≈ 0.0526 µM); in the data set with Candida metapsilosis, 0.25 µg/mL (≈ 0.219 µM); against Candida parapsilosis [10], 1 µg/mL (≈ 0.877 µM). Moreover, the MIC was 1 µg/mL (≈ 0.877 µM) in the data set with Candida parapsilosis [11], 1 µg/mL (≈ 0.877 µM) against Candida parapsilosis [12], 1 µg/mL (≈ 0.877 µM) against Candida parapsilosis [13] and 0.5 µg/mL (≈ 0.438 µM) against Candida orthopsilosis. Further, the values for the Cmax with Mus musculus [14], in the data set with Mus musculus [15] and in the data set with Mus musculus [16] were 60000 ng/mL, 24000 ng/mL and 4300 ng/mL, respectively. The AUC(0-t) at 24 h in data set [17] stood at 1980 µg·h/mL.
As for `CCCCCOc1ccc(-c2cc(-c3ccc(C(=O)N[C@H]4C[C@@H](O)[C@@H](O)NC(=O)[C@@H]5[C@@H](O)[C@@H](C)CN5C(=O)[C@H]([C@H](O)CC(N)=O)NC(=O)[C@H]([C@H](O)[C@@H](O)c5ccc(O)c(OS(=O)(=O)O)c5)NC(=O)[C@@H]5C[C@@H](O)CN5C(=O)[C@H]([C@@H](C)O)NC4=O)cc3)no2)cc1` [MICAFUNGIN] (X1-[Orn(4R-OH,5R-OH)]T[Hyp][hTyr(3S-OH,4S-OH,3'-OSO3H)][Gln(3R-OH)][Pro(3S-OH,4S-Me)]; lactam 1-C), the Activity in the data set with Mus musculus [1] came out at 99.75%; in the data set on Candida albicans [6] it was 2.79 mg/kg. The Ratio in [2] is 12.7; in [3], 3.9; in data set [4] it was 4.95; in data set [5], 25.2. In addition, the MIC against Candida albicans [7] amounted to 0.03 µg/mL (≈ 0.0236 µM); with Candida albicans [9] it was 0.02 µg/mL (≈ 0.0157 µM); with Nakaseomyces glabratus, 0.016 µg/mL (≈ 0.0126 µM); against Candida metapsilosis it was 0.12 µg/mL (≈ 0.0945 µM); against Candida parapsilosis [10] it was 0.5 µg/mL (≈ 0.394 µM); in the data set on Candida parapsilosis [11], 0.5 µg/mL (≈ 0.394 µM). The MIC against Candida parapsilosis [12] was determined as 0.12 µg/mL (≈ 0.0945 µM); in the data set on Candida parapsilosis [13] it was 0.25 µg/mL (≈ 0.197 µM); in the data set with Candida orthopsilosis, 0.25 µg/mL (≈ 0.197 µM). The compound further returned an AUC(0-t) at 24 h in data set [17] of 1400 µg·h/mL.

(Values after ChEMBL document CHEMBL1255494, “In vivo comparison of the pharmacodynamic targets for echinocandin drugs against Candida species” (Antimicrob Agents Chemother, 2010).)
